Laboratory results from ChEMBL document CHEMBL4765393, “Discovery of novel small molecule inhibitors of S100P with in vitro anti-metastatic effects on pancreatic cancer cells” (Eur J Med Chem, 2020).
The source made the active and inactive calls. No cut-off for these calls is given here.

organism: Homo sapiens; assay: Inhibition of human recombinant S100P/RAGE interaction incubated for 1 hr and measured by ELISA based binding assay; conditions: not given
Procedure, shortened: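 His-tagged human S100P, expressed in E. coli BL21 and Ni-NTA purified, was coated at 2 μM in PBS pH 7.4 with 1 mM CaCl2, 10 μM ZnCl2 and 0.5 mM MgCl2 overnight at 37 °C, then blocked with 1% BSA for 2 h. Wells got increasing compound concentrations in triplicate, then human RAGE-Fc for 1 h at 37 °C, anti-human HRP for 1 h, and TMB for 20 min. Read at 450 nm, normalized to S100P+RAGE-Fc; IC50 estimated.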

SMILES | INH
O=C1C2C3c4ccccc4C(c4ccccc43)C2C(=O)N1c1ccccc1 (centres undefined) | 10 nM
O=C1C2C3c4ccccc4C([N+](=O)[O-])(c4ccccc43)C2C(=O)N1c1cccc(F)c1 (centres undefined) | 100 nM
O=C1C2C3c4ccccc4C(c4ccccc43)C2C(=O)N1c1ccc(F)cc1 (centres undefined) | 10 nM
O=C(O)c1ccc(N2C(=O)C3C4c5ccccc5C([N+](=O)[O-])(c5ccccc54)C3C2=O)cc1 (centres undefined) | < 10 nM
O=C(O)c1cccc(N2C(=O)C3C4c5ccccc5C([N+](=O)[O-])(c5ccccc54)C3C2=O)c1 (centres undefined) | 10 nM
O=C1C2C3c4ccccc4C(c4ccccc43)C2C(=O)N1c1cccc(F)c1 (centres undefined) | 10 nM

test system: PANC-1; assay: Antiinvasive activity in human PANC-1 cells assessed as inhibition of cell invasion at 10 uM incubated for 48 hrs by transwell invasion assay; format: functional, cell-based; conditions: not given
Procedure, shortened: (§1)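 Matrigel-coated Transwell (PET membrane, 8 μm pores). BxPC-3 (RPMI-1640) or Panc-1 (DMEM) cells were seeded at 2 × 10^5 cells/mL in serum-free medium in the upper chamber, with 10% FBS below as chemoattractant. Cells were given 10 μM compound (0.1% DMSO final) for 48 h at 37 °C, 5% CO2. Invaded cells were Diff-Quik stained and counted in five ×100 fields. Three independent experiments.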

SMILES | Activity
O=C1C2C3c4ccccc4C(c4ccccc43)C2C(=O)N1c1ccccc1 (centres undefined) | inactive
O=C(O)c1cc(=O)c2c(OCC(O)COc3cccc4oc(C(=O)O)cc(=O)c34)cccc2o1 | inactive
Cc1ccc(-c2ccc(=O)n(CC(=O)Nc3ccc(-n4cnnn4)cc3)n2)cc1 | inactive
O=C1C2C3c4ccccc4C([N+](=O)[O-])(c4ccccc43)C2C(=O)N1c1cccc(F)c1 (centres undefined) | inactive
O=C1C2C3c4ccccc4C(c4ccccc43)C2C(=O)N1c1ccc(F)cc1 (centres undefined) | inactive
O=C(O)c1ccc(N2C(=O)C3C4c5ccccc5C([N+](=O)[O-])(c5ccccc54)C3C2=O)cc1 (centres undefined) | inactive
COc1ccc(/C=C2/C(=O)NC(=O)N(c3ccc(Cl)c(Cl)c3)C2=O)cc1C(=O)O | inactive
O=C(Cc1cc(O)n[nH]1)N/N=C/c1c(Cl)cccc1Cl | inactive
N#CCCn1cc(C(=O)Nc2ccc(C(=O)O)cc2)c(-c2ccccc2)n1 | inactive
O=C(O)c1cccc(N2C(=O)C3C4c5ccccc5C([N+](=O)[O-])(c5ccccc54)C3C2=O)c1 (centres undefined) | inactive
O=C1C2C3c4ccccc4C(c4ccccc43)C2C(=O)N1c1cccc(F)c1 (centres undefined) | inactive

test system: BXPC-3; assay: Cytotoxicity against S100P expressing human BXPC-3 cells assessed as reduction in cell viability at 10 uM measured after 24 hrs by MTS assay; format: functional, cell-based; conditions: not given
Procedure, shortened: (§2)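 1 × 10^5 BxPC-3 (RPMI-1640) or Panc-1 (DMEM high glucose) cells, in medium with 10% FBS, were allowed to adhere for 24 h, then given 10 μM compound. MTS absorbance was read at 492 nm every 24 h. Background was subtracted and values normalized to untreated cells. n = 3 separate experiments.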

SMILES | Activity
O=C1C2C3c4ccccc4C(c4ccccc43)C2C(=O)N1c1ccccc1 (centres undefined) | inactive
O=C(O)c1cc(=O)c2c(OCC(O)COc3cccc4oc(C(=O)O)cc(=O)c34)cccc2o1 | inactive
Cc1ccc(-c2ccc(=O)n(CC(=O)Nc3ccc(-n4cnnn4)cc3)n2)cc1 | inactive
O=C1C2C3c4ccccc4C([N+](=O)[O-])(c4ccccc43)C2C(=O)N1c1cccc(F)c1 (centres undefined) | inactive
O=C1C2C3c4ccccc4C(c4ccccc43)C2C(=O)N1c1ccc(F)cc1 (centres undefined) | inactive
O=C(O)c1ccc(N2C(=O)C3C4c5ccccc5C([N+](=O)[O-])(c5ccccc54)C3C2=O)cc1 (centres undefined) | inactive
COc1ccc(/C=C2/C(=O)NC(=O)N(c3ccc(Cl)c(Cl)c3)C2=O)cc1C(=O)O | inactive
O=C(Cc1cc(O)n[nH]1)N/N=C/c1c(Cl)cccc1Cl | inactive
N#CCCn1cc(C(=O)Nc2ccc(C(=O)O)cc2)c(-c2ccccc2)n1 | inactive
O=C(O)c1cccc(N2C(=O)C3C4c5ccccc5C([N+](=O)[O-])(c5ccccc54)C3C2=O)c1 (centres undefined) | inactive
O=C1C2C3c4ccccc4C(c4ccccc43)C2C(=O)N1c1cccc(F)c1 (centres undefined) | inactive

test system: BXPC-3; assay: Antiinvasive activity in S100P expressing human BXPC-3 cells assessed as inhibition of cell invasion at 100 to 200 uM incubated for 48 hrs by transwell invasion assay; conditions: dose 100-200 µM

SMILES | Activity
O=C(O)c1cc(=O)c2c(OCC(O)COc3cccc4oc(C(=O)O)cc(=O)c34)cccc2o1 | Active

test system: BXPC-3; assay: Antiinvasive activity in S100P expressing human BXPC-3 cells assessed as inhibition of cell invasion at 10 uM incubated for 48 hrs by transwell invasion assay; format: functional, cell-based; conditions: not given; procedure, shortened: as §1

SMILES | Activity
O=C1C2C3c4ccccc4C(c4ccccc43)C2C(=O)N1c1ccccc1 (centres undefined) | Active
O=C(O)c1cc(=O)c2c(OCC(O)COc3cccc4oc(C(=O)O)cc(=O)c34)cccc2o1 | inactive
Cc1ccc(-c2ccc(=O)n(CC(=O)Nc3ccc(-n4cnnn4)cc3)n2)cc1 | Active
O=C1C2C3c4ccccc4C([N+](=O)[O-])(c4ccccc43)C2C(=O)N1c1cccc(F)c1 (centres undefined) | Active
O=C1C2C3c4ccccc4C(c4ccccc43)C2C(=O)N1c1ccc(F)cc1 (centres undefined) | Active
O=C(O)c1ccc(N2C(=O)C3C4c5ccccc5C([N+](=O)[O-])(c5ccccc54)C3C2=O)cc1 (centres undefined) | Active
COc1ccc(/C=C2/C(=O)NC(=O)N(c3ccc(Cl)c(Cl)c3)C2=O)cc1C(=O)O | Active
O=C(Cc1cc(O)n[nH]1)N/N=C/c1c(Cl)cccc1Cl | Active
N#CCCn1cc(C(=O)Nc2ccc(C(=O)O)cc2)c(-c2ccccc2)n1 | Active
O=C(O)c1cccc(N2C(=O)C3C4c5ccccc5C([N+](=O)[O-])(c5ccccc54)C3C2=O)c1 (centres undefined) | Active
O=C1C2C3c4ccccc4C(c4ccccc43)C2C(=O)N1c1cccc(F)c1 (centres undefined) | Active

test system: BXPC-3; assay: Cytotoxicity against S100P expressing human BXPC-3 cells assessed as LDH release at 10 uM measured after 24 hrs by LDH assay; format: functional, cell-based; conditions: not given
Procedure, shortened: (§3)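 1 × 10^5 BxPC-3 (RPMI-1640) or Panc-1 (DMEM high glucose) cells were allowed to adhere for 24 h, then given 10 μM compound. Membrane integrity was measured by LDH release (CytoTox-ONE) every 24 h for up to 3 days, with background OD subtracted.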

SMILES | Activity
O=C1C2C3c4ccccc4C(c4ccccc43)C2C(=O)N1c1ccccc1 (centres undefined) | inactive
O=C(O)c1cc(=O)c2c(OCC(O)COc3cccc4oc(C(=O)O)cc(=O)c34)cccc2o1 | inactive
Cc1ccc(-c2ccc(=O)n(CC(=O)Nc3ccc(-n4cnnn4)cc3)n2)cc1 | inactive
O=C1C2C3c4ccccc4C([N+](=O)[O-])(c4ccccc43)C2C(=O)N1c1cccc(F)c1 (centres undefined) | inactive
O=C1C2C3c4ccccc4C(c4ccccc43)C2C(=O)N1c1ccc(F)cc1 (centres undefined) | inactive
O=C(O)c1ccc(N2C(=O)C3C4c5ccccc5C([N+](=O)[O-])(c5ccccc54)C3C2=O)cc1 (centres undefined) | inactive
COc1ccc(/C=C2/C(=O)NC(=O)N(c3ccc(Cl)c(Cl)c3)C2=O)cc1C(=O)O | inactive
O=C(Cc1cc(O)n[nH]1)N/N=C/c1c(Cl)cccc1Cl | inactive
N#CCCn1cc(C(=O)Nc2ccc(C(=O)O)cc2)c(-c2ccccc2)n1 | inactive
O=C(O)c1cccc(N2C(=O)C3C4c5ccccc5C([N+](=O)[O-])(c5ccccc54)C3C2=O)c1 (centres undefined) | inactive
O=C1C2C3c4ccccc4C(c4ccccc43)C2C(=O)N1c1cccc(F)c1 (centres undefined) | inactive

test system: PANC-1; assay: Cytotoxicity against human PANC-1 cells assessed as LDH release at 10 uM measured after 24 hrs by LDH assay; format: functional, cell-based; conditions: not given; procedure, shortened: as §3

SMILES | Activity
O=C1C2C3c4ccccc4C(c4ccccc43)C2C(=O)N1c1ccccc1 (centres undefined) | inactive
O=C(O)c1cc(=O)c2c(OCC(O)COc3cccc4oc(C(=O)O)cc(=O)c34)cccc2o1 | inactive
Cc1ccc(-c2ccc(=O)n(CC(=O)Nc3ccc(-n4cnnn4)cc3)n2)cc1 | inactive
O=C1C2C3c4ccccc4C([N+](=O)[O-])(c4ccccc43)C2C(=O)N1c1cccc(F)c1 (centres undefined) | inactive
O=C1C2C3c4ccccc4C(c4ccccc43)C2C(=O)N1c1ccc(F)cc1 (centres undefined) | inactive
O=C(O)c1ccc(N2C(=O)C3C4c5ccccc5C([N+](=O)[O-])(c5ccccc54)C3C2=O)cc1 (centres undefined) | inactive
COc1ccc(/C=C2/C(=O)NC(=O)N(c3ccc(Cl)c(Cl)c3)C2=O)cc1C(=O)O | inactive
O=C(Cc1cc(O)n[nH]1)N/N=C/c1c(Cl)cccc1Cl | inactive
N#CCCn1cc(C(=O)Nc2ccc(C(=O)O)cc2)c(-c2ccccc2)n1 | inactive
O=C(O)c1cccc(N2C(=O)C3C4c5ccccc5C([N+](=O)[O-])(c5ccccc54)C3C2=O)c1 (centres undefined) | inactive
O=C1C2C3c4ccccc4C(c4ccccc43)C2C(=O)N1c1cccc(F)c1 (centres undefined) | inactive

test system: not listed separately; assay: Aqueous solubility of the compound in 0.1% DMSO; format: physicochemical; conditions: buffer

SMILES | solubility
O=C1C2C3c4ccccc4C(c4ccccc43)C2C(=O)N1c1ccccc1 (centres undefined) | Soluble
O=C1C2C3c4ccccc4C([N+](=O)[O-])(c4ccccc43)C2C(=O)N1c1cccc(F)c1 (centres undefined) | Soluble
O=C1C2C3c4ccccc4C(c4ccccc43)C2C(=O)N1c1ccc(F)cc1 (centres undefined) | Soluble
O=C(O)c1ccc(N2C(=O)C3C4c5ccccc5C([N+](=O)[O-])(c5ccccc54)C3C2=O)cc1 (centres undefined) | Soluble
O=C1C2C3c4ccccc4C(c4ccccc43)C2C(=O)N1c1cccc(F)c1 (centres undefined) | Soluble

test system: not listed separately; assay: Aqueous solubility of the compound in 1% DMSO; format: physicochemical; conditions: buffer

SMILES | solubility
O=C1C2C3c4ccccc4C(c4ccccc43)C2C(=O)N1c1ccccc1 (centres undefined) | Soluble
O=C1C2C3c4ccccc4C([N+](=O)[O-])(c4ccccc43)C2C(=O)N1c1cccc(F)c1 (centres undefined) | Soluble
O=C1C2C3c4ccccc4C(c4ccccc43)C2C(=O)N1c1ccc(F)cc1 (centres undefined) | Soluble
O=C(O)c1ccc(N2C(=O)C3C4c5ccccc5C([N+](=O)[O-])(c5ccccc54)C3C2=O)cc1 (centres undefined) | Soluble
O=C1C2C3c4ccccc4C(c4ccccc43)C2C(=O)N1c1cccc(F)c1 (centres undefined) | Soluble

test system: PANC-1; assay: Antiinvasive activity in human PANC-1 cells assessed as inhibition of cell invasion at 100 to 200 uM incubated for 48 hrs by transwell invasion assay; conditions: dose 100-200 µM

SMILES | Activity
O=C(O)c1cc(=O)c2c(OCC(O)COc3cccc4oc(C(=O)O)cc(=O)c34)cccc2o1 | Active

test system: PANC-1; assay: Cytotoxicity against human PANC-1 cells assessed as reduction in cell viability at 10 uM measured after 24 hrs by MTS assay; format: functional, cell-based; conditions: not given; procedure, shortened: as §2

SMILES | Activity
O=C1C2C3c4ccccc4C(c4ccccc43)C2C(=O)N1c1ccccc1 (centres undefined) | inactive
O=C(O)c1cc(=O)c2c(OCC(O)COc3cccc4oc(C(=O)O)cc(=O)c34)cccc2o1 | inactive
Cc1ccc(-c2ccc(=O)n(CC(=O)Nc3ccc(-n4cnnn4)cc3)n2)cc1 | inactive
O=C1C2C3c4ccccc4C([N+](=O)[O-])(c4ccccc43)C2C(=O)N1c1cccc(F)c1 (centres undefined) | inactive
O=C1C2C3c4ccccc4C(c4ccccc43)C2C(=O)N1c1ccc(F)cc1 (centres undefined) | inactive
O=C(O)c1ccc(N2C(=O)C3C4c5ccccc5C([N+](=O)[O-])(c5ccccc54)C3C2=O)cc1 (centres undefined) | inactive
COc1ccc(/C=C2/C(=O)NC(=O)N(c3ccc(Cl)c(Cl)c3)C2=O)cc1C(=O)O | inactive
O=C(Cc1cc(O)n[nH]1)N/N=C/c1c(Cl)cccc1Cl | inactive
N#CCCn1cc(C(=O)Nc2ccc(C(=O)O)cc2)c(-c2ccccc2)n1 | inactive
O=C(O)c1cccc(N2C(=O)C3C4c5ccccc5C([N+](=O)[O-])(c5ccccc54)C3C2=O)c1 (centres undefined) | inactive
O=C1C2C3c4ccccc4C(c4ccccc43)C2C(=O)N1c1cccc(F)c1 (centres undefined) | inactive
